Test results from ChEMBL document CHEMBL1151781, “Selectivity of inhibitors of endocannabinoid biosynthesis evaluated by activity-based protein profiling” (Bioorg Med Chem Lett, 2008).
Active and inactive are the calls of the source. The rule behind the calls is not given here.

Columns and labels:
[1] = molecular target: T1, Fatty-acid amide hydrolase 1 (Mus musculus) (UniProt O08914); assay: Inhibition of FAAH in mouse brain at 0.01 to 100 uM treated for 30 mins by SDS-PAGE using rhodamine-tagged FP probe; format: tissue-based
T1 sequence (whole entry): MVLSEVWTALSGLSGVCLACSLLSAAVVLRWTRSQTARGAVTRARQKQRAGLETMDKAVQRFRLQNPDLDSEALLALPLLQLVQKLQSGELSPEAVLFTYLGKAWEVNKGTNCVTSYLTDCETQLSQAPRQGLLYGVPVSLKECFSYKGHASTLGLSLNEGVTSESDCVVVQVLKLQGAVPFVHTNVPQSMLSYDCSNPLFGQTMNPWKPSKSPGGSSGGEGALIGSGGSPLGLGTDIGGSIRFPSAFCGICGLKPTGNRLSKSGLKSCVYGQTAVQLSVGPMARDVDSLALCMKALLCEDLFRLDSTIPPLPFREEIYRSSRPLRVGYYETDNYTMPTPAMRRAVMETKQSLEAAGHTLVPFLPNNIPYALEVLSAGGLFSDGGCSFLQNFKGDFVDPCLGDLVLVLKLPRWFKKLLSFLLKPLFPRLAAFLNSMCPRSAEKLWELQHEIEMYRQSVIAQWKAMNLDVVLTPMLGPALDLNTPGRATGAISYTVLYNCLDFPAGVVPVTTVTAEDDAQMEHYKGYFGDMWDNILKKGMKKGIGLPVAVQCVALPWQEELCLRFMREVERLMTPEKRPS
In short: (§1)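 Mouse brain membrane proteome preincubated with inhibitor across 0.01-100 μM for 30 min. A rhodamine-tagged fluorophosphonate probe (FP-Rh) was then added for 60 min. Samples were resolved by SDS-PAGE, and probe labeling of each hydrolase band was read by in-gel fluorescence scanning.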

[2] = molecular target: T2, Neutral cholesterol ester hydrolase 1 (Mus musculus) (UniProt Q8BLF1); assay: Inhibition of KIAA1363 in mouse brain at 0.01 to 100 uM treated for 30 mins by SDS-PAGE using rhodamine-tagged FP probe; format: tissue-based; in short: as §1
T2 sequence (whole entry): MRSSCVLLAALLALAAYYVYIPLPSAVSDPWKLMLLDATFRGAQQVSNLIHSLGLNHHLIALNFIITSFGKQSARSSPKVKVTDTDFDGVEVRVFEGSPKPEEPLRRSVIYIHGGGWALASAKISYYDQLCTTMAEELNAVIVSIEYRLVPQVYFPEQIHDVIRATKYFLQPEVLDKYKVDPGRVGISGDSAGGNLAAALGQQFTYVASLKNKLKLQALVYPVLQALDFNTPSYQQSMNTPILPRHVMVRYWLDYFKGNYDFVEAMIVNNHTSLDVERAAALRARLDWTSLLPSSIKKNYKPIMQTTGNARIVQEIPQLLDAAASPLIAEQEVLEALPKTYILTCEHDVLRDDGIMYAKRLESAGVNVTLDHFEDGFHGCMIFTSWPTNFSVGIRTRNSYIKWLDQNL

[3] = molecular target: Monoacylglycerol lipase ABHD6 (Mus musculus) (UniProt Q8R2Y0); assay: Inhibition of ABHD6 in mouse brain at 0.01 to 100 uM treated for 30 mins by SDS-PAGE using rhodamine-tagged FP probe; format: tissue-based; in short: as §1
Sequence of Monoacylglycerol lipase ABHD6 (Mus musculus) (Q8R2Y0 whole entry): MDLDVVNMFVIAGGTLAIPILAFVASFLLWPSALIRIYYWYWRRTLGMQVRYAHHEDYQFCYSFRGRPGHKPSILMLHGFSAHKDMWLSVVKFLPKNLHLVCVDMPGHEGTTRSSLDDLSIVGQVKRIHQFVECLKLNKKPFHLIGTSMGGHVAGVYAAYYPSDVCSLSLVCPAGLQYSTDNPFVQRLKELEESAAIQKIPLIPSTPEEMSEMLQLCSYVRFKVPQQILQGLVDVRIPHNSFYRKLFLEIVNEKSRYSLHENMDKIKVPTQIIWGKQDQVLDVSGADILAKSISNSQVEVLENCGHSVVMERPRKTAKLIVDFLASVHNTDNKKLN

[4] = molecular target: T3, Diacylglycerol lipase-beta (Mus musculus) (UniProt Q91WC9); assay: Inhibition of DAGLbeta in mouse brain assessed as >15 average spectral count at 50 uM treated for 30 mins by ABPP-MudPIT assay; format: tissue-based
T3 sequence (whole entry): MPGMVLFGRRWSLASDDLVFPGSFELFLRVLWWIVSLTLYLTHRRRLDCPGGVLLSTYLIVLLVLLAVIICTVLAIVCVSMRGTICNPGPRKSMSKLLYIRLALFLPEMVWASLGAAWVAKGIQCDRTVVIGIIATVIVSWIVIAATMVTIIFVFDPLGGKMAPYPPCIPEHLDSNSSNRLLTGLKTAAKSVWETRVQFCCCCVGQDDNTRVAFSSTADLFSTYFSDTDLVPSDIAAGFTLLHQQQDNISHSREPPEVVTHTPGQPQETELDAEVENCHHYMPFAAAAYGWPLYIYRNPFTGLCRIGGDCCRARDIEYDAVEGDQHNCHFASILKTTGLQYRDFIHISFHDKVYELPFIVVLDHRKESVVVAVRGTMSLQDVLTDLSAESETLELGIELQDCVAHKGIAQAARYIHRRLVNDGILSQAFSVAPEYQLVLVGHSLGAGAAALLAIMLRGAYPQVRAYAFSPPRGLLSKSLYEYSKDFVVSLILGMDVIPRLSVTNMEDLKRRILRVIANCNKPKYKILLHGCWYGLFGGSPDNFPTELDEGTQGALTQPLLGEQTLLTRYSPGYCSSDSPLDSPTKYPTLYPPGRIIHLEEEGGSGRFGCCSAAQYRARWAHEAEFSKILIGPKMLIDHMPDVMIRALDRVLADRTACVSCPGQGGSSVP

[5] = molecular target: T3, Diacylglycerol lipase-beta (Mus musculus); assay: Inhibition of DAGLbeta in mouse brain assessed as >15 average spectral count at 5 uM treated for 30 mins by ABPP-MudPIT assay; format: tissue-based
[6] = molecular target: Lysophosphatidylserine lipase ABHD12 (Homo sapiens, UniProt Q8N2K0); assay: Inhibition of recombinant ABHD12 transfected in HEK293T cells by SDS-PAGE using rhodamine-tagged FP probe; format: cell-based, HEK-293T
Sequence of Lysophosphatidylserine lipase ABHD12 (Q8N2K0 whole entry): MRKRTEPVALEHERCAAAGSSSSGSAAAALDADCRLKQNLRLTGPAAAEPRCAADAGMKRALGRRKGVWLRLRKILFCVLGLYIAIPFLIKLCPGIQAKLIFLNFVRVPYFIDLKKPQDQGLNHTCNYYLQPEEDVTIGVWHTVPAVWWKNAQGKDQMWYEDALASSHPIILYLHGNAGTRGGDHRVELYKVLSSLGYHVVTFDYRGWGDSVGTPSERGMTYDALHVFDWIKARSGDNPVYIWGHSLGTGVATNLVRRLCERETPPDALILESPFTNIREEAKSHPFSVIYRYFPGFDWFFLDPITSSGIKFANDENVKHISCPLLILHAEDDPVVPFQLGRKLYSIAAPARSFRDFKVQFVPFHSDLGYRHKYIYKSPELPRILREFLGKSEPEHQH
In short: (§2)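 HEK293T cells were transfected with cDNA for the target hydrolase. The transfected proteome was treated with inhibitor across 0.01-100 μM, then labeled with rhodamine-tagged fluorophosphonate probe (FP-Rh). Loss of probe labeling was read to give IC50. Values are means ± standard errors of three independent experiments.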

[7] = molecular target: Neutral cholesterol ester hydrolase 1 (Homo sapiens, UniProt Q6PIU2); assay: Inhibition of recombinant KIAA1363 transfected in HEK293T cells by SDS-PAGE using rhodamine-tagged FP probe; format: cell-based, HEK-293T; in short: as §2
Sequence of Neutral cholesterol ester hydrolase 1 (Q6PIU2 whole entry): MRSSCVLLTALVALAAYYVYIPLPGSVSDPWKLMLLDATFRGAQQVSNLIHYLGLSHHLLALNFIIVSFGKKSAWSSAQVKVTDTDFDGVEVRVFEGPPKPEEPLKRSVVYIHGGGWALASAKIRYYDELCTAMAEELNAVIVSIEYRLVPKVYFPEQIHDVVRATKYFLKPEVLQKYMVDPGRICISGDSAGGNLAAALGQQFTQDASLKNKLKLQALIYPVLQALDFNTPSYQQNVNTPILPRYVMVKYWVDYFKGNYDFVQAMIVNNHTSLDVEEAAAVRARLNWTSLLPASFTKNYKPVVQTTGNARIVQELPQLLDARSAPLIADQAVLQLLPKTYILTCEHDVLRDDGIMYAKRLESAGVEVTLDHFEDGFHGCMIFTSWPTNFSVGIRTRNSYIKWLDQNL

[8] = molecular target: Diacylglycerol lipase-beta (Homo sapiens) (UniProt Q8NCG7); assay: Inhibition of recombinant DAGLbeta overexpressed in african green monkey COS7 cells assessed as accumulation of 2-arachidonoylglycerol […]; format: cell-based; details: COS-7
Sequence of Diacylglycerol lipase-beta (Homo sapiens) (Q8NCG7 whole entry): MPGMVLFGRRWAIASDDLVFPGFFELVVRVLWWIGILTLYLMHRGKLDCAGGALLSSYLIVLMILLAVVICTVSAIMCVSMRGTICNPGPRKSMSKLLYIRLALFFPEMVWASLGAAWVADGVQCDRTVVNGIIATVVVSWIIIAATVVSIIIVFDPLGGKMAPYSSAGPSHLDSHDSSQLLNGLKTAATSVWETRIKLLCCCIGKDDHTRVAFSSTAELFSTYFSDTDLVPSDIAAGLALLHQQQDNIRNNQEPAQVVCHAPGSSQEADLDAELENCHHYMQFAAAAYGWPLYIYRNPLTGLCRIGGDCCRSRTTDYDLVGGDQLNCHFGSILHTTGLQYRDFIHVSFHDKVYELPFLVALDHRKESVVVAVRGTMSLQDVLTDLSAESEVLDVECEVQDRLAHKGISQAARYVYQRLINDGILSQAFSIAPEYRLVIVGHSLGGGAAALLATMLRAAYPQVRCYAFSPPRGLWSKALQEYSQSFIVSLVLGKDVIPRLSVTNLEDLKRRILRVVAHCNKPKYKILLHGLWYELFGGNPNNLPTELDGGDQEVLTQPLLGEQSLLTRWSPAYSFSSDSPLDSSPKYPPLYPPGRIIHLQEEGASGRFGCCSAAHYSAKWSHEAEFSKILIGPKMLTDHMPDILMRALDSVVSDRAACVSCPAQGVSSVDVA

[9] = molecular target: Diacylglycerol lipase-alpha (Homo sapiens) (UniProt Q9Y4D2); assay: Inhibition of recombinant DAGLalpha overexpressed in african green monkey COS7 cells assessed as accumulation of 2-arachidonoylglycerol […]; format: cell-based; details: COS-7
Sequence of Diacylglycerol lipase-alpha (Homo sapiens) (Q9Y4D2 whole entry): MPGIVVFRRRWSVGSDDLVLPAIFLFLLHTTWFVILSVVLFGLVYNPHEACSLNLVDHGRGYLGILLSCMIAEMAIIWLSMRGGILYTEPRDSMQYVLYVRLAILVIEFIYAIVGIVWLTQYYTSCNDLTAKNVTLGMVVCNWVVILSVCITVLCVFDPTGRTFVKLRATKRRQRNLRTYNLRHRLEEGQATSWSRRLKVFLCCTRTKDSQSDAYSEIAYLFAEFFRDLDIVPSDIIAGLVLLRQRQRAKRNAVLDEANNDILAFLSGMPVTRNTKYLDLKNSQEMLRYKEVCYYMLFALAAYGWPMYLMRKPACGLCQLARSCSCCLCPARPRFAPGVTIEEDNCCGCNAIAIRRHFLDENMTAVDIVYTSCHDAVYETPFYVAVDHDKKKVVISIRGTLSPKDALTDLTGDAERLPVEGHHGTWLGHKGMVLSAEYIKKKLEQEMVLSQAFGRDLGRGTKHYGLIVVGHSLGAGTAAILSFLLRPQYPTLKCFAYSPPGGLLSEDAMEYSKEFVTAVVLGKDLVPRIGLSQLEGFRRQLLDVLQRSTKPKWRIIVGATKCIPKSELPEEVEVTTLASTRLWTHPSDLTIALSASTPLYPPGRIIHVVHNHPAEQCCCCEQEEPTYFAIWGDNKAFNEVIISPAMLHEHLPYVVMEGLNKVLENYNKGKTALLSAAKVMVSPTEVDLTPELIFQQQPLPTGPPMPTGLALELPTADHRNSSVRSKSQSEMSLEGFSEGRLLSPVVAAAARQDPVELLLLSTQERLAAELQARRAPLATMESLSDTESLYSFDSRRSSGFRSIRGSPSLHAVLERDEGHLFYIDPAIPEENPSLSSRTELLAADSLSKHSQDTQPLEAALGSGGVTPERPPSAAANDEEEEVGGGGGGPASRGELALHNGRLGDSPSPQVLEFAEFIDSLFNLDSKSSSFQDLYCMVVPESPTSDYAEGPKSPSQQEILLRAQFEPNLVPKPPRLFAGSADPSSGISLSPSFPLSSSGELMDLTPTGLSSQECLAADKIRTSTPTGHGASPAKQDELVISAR

O=C(NCCCCCCNC(=O)ON=C1CCCCC1)ON=C1CCCCC1
Activity [1]: Active | Activity [2]: Active | Activity [3]: Active | Activity [4]: inactive | Activity [5]: inactive | IC50 [6]: > 100000 nM | IC50 [7]: 10 µM | Activity [8]: Active | Activity [9]: Active

CCCCCCCCCCC[C@@H](C[C@@H]1OC(=O)[C@H]1CCCCCC)OC(=O)[C@H](CC(C)C)NC=O [ORLISTAT]
Activity [1]: Active | Activity [2]: Active | Activity [3]: Active | Activity [4]: inactive | Activity [5]: inactive | IC50 [6]: 80 nM | IC50 [7]: > 100 µM | Activity [8]: Active | Activity [9]: Active
